Results as given in ChEMBL document CHEMBL3853330, “Exploring the N-Terminal Region of C-X-C Motif Chemokine 12 (CXCL12): Identification of Plasma-Stable Cyclic Peptides As Novel, Potent C-X-C Chemokine Receptor Type 4 (CXCR4) Antagonists” (J Med Chem, 2016).
Values belong to the compound of their own block, whether it stands above or below them. Active and inactive are the calls of the source. The calls are words filed in the database; no cut-off is given here. Positions of bridges follow the written chain, without caps; N, C: chain ends. Residues, ends and D or L forms follow the SMILES beside them.

Key:
[1] = Drug level in human plasma treated with (4R,7S,10S,13S,16R)-16-amino-7,10-dibenzyl-13-(3-guanidinopropyl)-6,9,12,15-tetraoxo-1,2-dithia-5,8,11,14-tetraazacycloheptadecane-4-carboxylic acid after 2 hrs by ESI-RP-HPLC analysis; assay type: ADME
Method in brief: (§1)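 Peptide (1 mg/mL in water) was mixed 1:1 with prewarmed (37 °C) human plasma diluted to 50% in water. Aliquots were taken at 0, 30, 60, 120 and 180 min and quenched with 1% TFA in acetonitrile. After centrifugation, supernatants were run on C18 HPLC-ESI-MS with a 10–90% ACN gradient (0.1% TFA) over 20 min. Relative levels came from A230 peak integration.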

[2] = molecular target: T1, C-X-C chemokine receptor type 4 (Homo sapiens, UniProt P61073); experiment: Inhibition of PE-conjugated-12G5 anti-CXCR4 antibody binding to CXCR4 in human CEM-CCRF cells preincubated for 30 mins followed by antibody addition by FACS Canto II cytofluorometric analysis; assay type: cell-based
[3] = Metabolic stability in human plasma after 180 mins by ESI-RP-HPLC analysis; assay type: ADME, cell-free; conditions: 3 h; method in brief: as §1
[4] = molecular target: T1, C-X-C chemokine receptor type 4; experiment: Inhibition of GFP-tagged CXCR4 (unknown origin) internalization expressed in human HCT116 cells assessed as reduction in vesicle size at 0.1 uM pre-incubated for 45 mins followed by CXCL12 addition measured after 45 mins by alpha-tubulin/alexa fluor594/DAPI staining based confocal microscopic analysis; assay type: cell-based; conditions: HCT-116
Method in brief: (§2)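 HCT116 cells were stably transfected with GFP-CXCR4, grown 1 day on coverslips in DMEM/10% FBS, then equilibrated in DMEM with 0.5% BSA. Cells got peptide (0.1 μM) for 45 min at 37 °C, then CXCL12 for 45 min at 37 °C. They were fixed in 4% formaldehyde, permeabilized with 0.1% Triton, and stained for α-tubulin (Alexa Fluor 594) and DAPI. Confocal microscopy assessed membrane fluorescence and intracellular vesicles.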

[5] = molecular target: T1, C-X-C chemokine receptor type 4; experiment: Inhibition of CXCR4 in human serum starved CEM cells assessed as suppression of CXCL12-dependent ERK phosphorylation at 0.001 to 0.1 uM after 2 to 20 mins in presence of CXCL12 by H/E staining based microscopic analysis; assay type: cell-based; conditions: CCRF-CEM, in the assay text read “immunoblotting” for “H/E staining based microscopic analysis”
Method in brief: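 Serum-starved CEM cells were stimulated with CXCL12 (100 ng/mL) in the presence of peptide. Lysates were made in Hepes pH 7.5/Triton X-100 buffer with protease and phosphatase inhibitors and immunoblotted for p-ERK and ERK2. Induction is the ratio of p-ERK with CXCL12 to p-ERK under serum-free conditions.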

[6] = molecular target: T1, C-X-C chemokine receptor type 4; experiment: Inhibition of 12G5 anti-CXCR4 antibody binding to CXCR4 in human HT29 cells preincubated for 30 mins followed by antibody addition by FACS Canto II cytofluorometric analysis; assay type: cell-based, HT-29
[7] = molecular target: T1, C-X-C chemokine receptor type 4; experiment: Inhibition of CXCR4 in human CEM cells assessed as suppression of CXCL12-dependent cell migration after 18 hrs in presence of CXCL12 by H/E staining based microscopic analysis; conditions: CCRF-CEM
Method in brief: (§3)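 Transwell migration assay: inserts with 5 μm pores for CEM cells and 8 μm pores for HT29 cells, membranes precoated with human collagen type I/III and fibronectin (20 μg/mL each). 2 × 10^5 cells went in the upper chamber in medium with 1% BSA plus peptide, and 100 ng/mL CXCL12 in the lower chamber, for 18 h. Migrated cells were H&E-stained and counted in 10 fields. Migration index was taken against BSA-only medium.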

[8] = molecular target: T1, C-X-C chemokine receptor type 4; experiment: Antagonist activity at CXCR4 in human HT29 cells assessed as suppression of CXCL12 dependent cell migration at 0.0001 to 10 uM in presence of CXCL12 by H/E staining based microscopic analysis; conditions: HT-29; method in brief: as §3
[9] = molecular target: T1, C-X-C chemokine receptor type 4; experiment: Inhibition of GFP-tagged CXCR4 (unknown origin) internalization expressed in human HCT116 cells at 0.1 uM pre-incubated for 45 mins followed by CXCL12 addition measured after 45 mins by alpha-tubulin/alexa fluor594/DAPI staining based confocal microscopic analysis; assay type: cell-based; conditions: HCT-116; method in brief: as §2
[10] = Drug metabolism in human plasma after 30 mins by ESI-RP-HPLC analysis; assay type: ADME, cell-free; conditions: read-out: Drug metabolism
[11] = Metabolic stability in human plasma assessed as compound degradation after 60 mins by ESI-RP-HPLC analysis; assay type: ADME, cell-free; conditions: read-out: Drug degradation; method in brief: as §1
[12] = Drug metabolism in human plasma assessed as cyclic pentapeptide cyclo[Cys-Arg-Phe-Phe-Cys] metabolite formation after 120 mins by ESI-RP-HPLC analysis; assay type: ADME, cell-free; conditions: 2 h; method in brief: as §1

T1 sequence (P61073 whole entry): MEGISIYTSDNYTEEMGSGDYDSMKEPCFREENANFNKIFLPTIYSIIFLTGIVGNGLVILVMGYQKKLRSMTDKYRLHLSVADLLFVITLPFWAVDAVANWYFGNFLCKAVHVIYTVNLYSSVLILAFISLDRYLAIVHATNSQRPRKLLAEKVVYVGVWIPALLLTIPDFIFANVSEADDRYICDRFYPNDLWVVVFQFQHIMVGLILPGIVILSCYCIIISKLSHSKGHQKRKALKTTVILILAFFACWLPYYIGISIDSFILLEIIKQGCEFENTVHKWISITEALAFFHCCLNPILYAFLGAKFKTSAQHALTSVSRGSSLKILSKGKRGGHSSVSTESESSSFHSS

SMILES: N=C(N)NCCC[C@@H]1NC(=O)[C@@H](N)CSSC[C@@H](C(=O)O)NC(=O)[C@H](Cc2ccccc2)NC(=O)[C@H](Cc2ccccc2)NC1=O (H-CRFFC-OH; disulfide 1-5)
- Drug uptake [1]: Active

SMILES: C[C@H](NC(=O)[C@@H](N)CCCNC(=N)N)C(=O)N[C@H]1CSSC[C@@H](C(=O)O)NC(=O)[C@H](Cc2ccccc2)NC(=O)[C@H](Cc2ccccc2)NC(=O)[C@H](CCCNC(=N)N)NC1=O (H-RACRFFC-OH; disulfide 3-7)
- metabolised at 0.5 h [10]: 30%
- inhibition [4]: Active
- metabolised at 1 h [11]: 50%
- inhibition [5]: Active
- IC50 [6]: 5.2 µM
- inhibition [7]: Active
- inhibition [8]: Active
- IC50 [2]: 6.2 µM
- Drug metabolism [12]: Metabolite_Detected
- inhibition [9]: Active

SMILES: CC(=O)N[C@@H](CCCNC(=N)N)C(=O)N[C@@H](C)C(=O)N[C@@H]1CSSC[C@@H](C(=O)O)NC(=O)[C@H](Cc2ccccc2)NC(=O)[C@H](Cc2ccccc2)NC(=O)[C@H](C)NC1=O
- IC50 [2]: > 10 µM

SMILES: CC(=O)N[C@H](CCCNC(=N)N)C(=O)N[C@@H](C)C(=O)N[C@H]1CSSC[C@@H](C(=O)O)NC(=O)[C@H](Cc2ccccc2)NC(=O)[C@H](Cc2ccccc2)NC(=O)[C@H](CCCNC(=N)N)NC1=O
- IC50 [2]: > 10 µM

SMILES: CC(=O)N[C@@H](CCCNC(=N)N)C(=O)N[C@@H](C)C(=O)N[C@H]1CSSC[C@@H](C(=O)O)NC(=O)[C@@H](Cc2ccccc2)NC(=O)[C@H](Cc2ccccc2)NC(=O)[C@H](CCCNC(=N)N)NC1=O
- IC50 [2]: > 10 µM

SMILES: CC(=O)N[C@@H](C)C(=O)N[C@@H](C)C(=O)N[C@@H]1CSSC[C@@H](C(=O)O)NC(=O)[C@H](Cc2ccccc2)NC(=O)[C@H](Cc2ccccc2)NC(=O)[C@H](CCCNC(=N)N)NC1=O
- IC50 [2]: > 10 µM

SMILES: CC(=O)N[C@@H](CCCNC(=N)N)C(=O)N[C@H](C)C(=O)N[C@H]1CSSC[C@@H](C(=O)O)NC(=O)[C@H](Cc2ccccc2)NC(=O)[C@H](Cc2ccccc2)NC(=O)[C@H](CCCNC(=N)N)NC1=O
- IC50 [2]: > 10 µM

SMILES: CC(=O)N[C@@H](CCCNC(=N)N)C(=O)N[C@@H](C)C(=O)N[C@@H]1CSSC[C@@H](C(=O)O)NC(=O)[C@H](C)NC(=O)[C@H](Cc2ccccc2)NC(=O)[C@H](CCCNC(=N)N)NC1=O
- IC50 [2]: > 10 µM

SMILES: CC(=O)N[C@@H](CCCNC(=N)N)C(=O)N[C@@H](C)C(=O)N[C@@H]1CSSC[C@@H](C(=O)O)NC(=O)[C@H](Cc2ccccc2)NC(=O)[C@H](C)NC(=O)[C@H](CCCNC(=N)N)NC1=O
- IC50 [2]: > 10 µM

SMILES: CC(=O)N[C@@H](CCCNC(=N)N)C(=O)N[C@@H](C)C(=O)N[C@H]1CSSC[C@@H](C(=O)O)NC(=O)[C@H](Cc2ccccc2)NC(=O)[C@H](Cc2ccccc2)NC(=O)[C@@H](CCCNC(=N)N)NC1=O
- IC50 [2]: > 10 µM

SMILES: CC(=O)N[C@@H](CCCNC(=N)N)C(=O)N[C@@H](C)C(=O)N[C@H]1CSSC[C@@H](C(=O)O)NC(=O)[C@H](Cc2ccccc2)NC(=O)[C@@H](Cc2ccccc2)NC(=O)[C@H](CCCNC(=N)N)NC1=O
- IC50 [2]: > 10 µM

More lines, in order of falling IC50 [2], values ahead:

- IC50 [2]: 5.9 µM
SMILES: CC(=O)N[C@@H](CCCNC(=N)N)C(=O)N[C@@H](C)C(=O)N[C@H]1CSSC[C@H](C(=O)O)NC(=O)[C@H](Cc2ccccc2)NC(=O)[C@H](Cc2ccccc2)NC(=O)[C@H](CCCNC(=N)N)NC1=O

- IC50 [2]: 5.9 µM
SMILES: C[C@H](NC(=O)[C@@H](N)CCCNC(=N)N)C(=O)N[C@H]1CSSC[C@@H](C(N)=O)NC(=O)[C@H](Cc2ccccc2)NC(=O)[C@H](Cc2ccccc2)NC(=O)[C@H](CCCNC(=N)N)NC1=O (H-RACRFFC-NH2; disulfide 3-7)

- IC50 [2]: 1.23 µM
SMILES: CC(=O)N[C@@H](CCCNC(=N)N)C(=O)N[C@@H](C)C(=O)N[C@H]1CSSC[C@@H](C(N)=O)NC(=O)[C@H](Cc2ccccc2)NC(=O)[C@H](Cc2ccccc2)NC(=O)[C@H](CCCNC(=N)N)NC1=O (Ac-RACRFFC-NH2; disulfide 3-7)

- IC50 [2]: 0.131 µM
- Stability [3]: Stable
SMILES: CC(=O)N[C@@H](CCCNC(=N)N)C(=O)N[C@@H](C)C(=O)N[C@H]1CSSC[C@@H](C(=O)O)NC(=O)[C@H](Cc2ccccc2)NC(=O)[C@H](Cc2ccccc2)NC(=O)[C@H](CCCNC(=N)N)NC1=O

- inhibition [4]: Active
- inhibition [5]: Active
- IC50 [6]: 0.064 µM
- inhibition [7]: Active
- inhibition [8]: Active
- IC50 [2]: 0.053 µM
- Stability [3]: Stable
- inhibition [9]: Active
SMILES: CC(=O)N[C@@H](CCCNC(=N)N)C(=O)N[C@@H](C)C(=O)N[C@@H]1CSSC[C@@H](C(=O)O)NC(=O)[C@H](Cc2ccccc2)NC(=O)[C@H](Cc2ccccc2)NC(=O)[C@H](CCCNC(=N)N)NC1=O
